aSyn 5UTR inh: MLPCN primary screen, SNCA 5' untranslated region; alpha-synuclein 5'UTR reporter, inhibitor activity; inhibition, % (tested at 7.5 µM); 300,000 compounds, 0.82% hits; in the data active = inhibition above about 60%; inconclusive = no clear call, values can overlap the other calls;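 also: H4 neuroglioblastoma cells stably carrying SNCA 5'UTR luciferase fusion; 0% = DMSO wells and 100% = positive control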
CSC inhib: cancer stem cell inhibition; cancer stem cell-like cells viability, luminescence; inhibition, % at 7.5 µM; 300,000 compounds, 1.1% hits; in the data active = inhibition above about 75%; inconclusive = no clear call, values can overlap the other calls; tested in HMLE shEcad cells
T cruzi inh: blocks replication of Trypanosoma cruzi; T. cruzi beta-gal in NIH3T3, luminescence, 90 h; inhibition, % (no concentration beside the values); 300,000 compounds, 1.4% hits; AID 1885;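 active = mean inhibition across valid replicates above about 55%, limit read from the data; inconclusive = mean below that limit but half or more replicates reach it; inactive = mean below it, under half of replicates reach it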;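 also: signal also drops with host cell toxicity which is not excluded here; 0% = plate median of DMSO wells and 100% = zero luminescence signal; higher percent means less beta-gal luminescence so fewer parasites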
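System: Mouse NIH/3T3 fibroblasts infected with β-gal-expressing T. cruzi Tulahuen C4 | Quantity: NIH/3T3 cells, 5,000 per well | Reagent: 5000 reporter trypomastigotes per well | Dosing: Compound pinned at 50 nL/well, DMSO | Schedule: 3 h host attachment, then at least 90 h co-culture | Detection: GalScreen luminescence, 60 min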
SKKanGAS inh: inhibitors of SKKanGAS S. pyogenes growth in kanamycin (SK-promoter or general growth effect); inhibition, % at 7.5 µM; 300,000 compounds, 1.3% hits; BacTiter-Glo, 6 h;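 active = mean replicate score, as percent of positive control median, at least 50; inconclusive = mean below 50 but one replicate at or above 50; inactive = mean and every replicate below 50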;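 also: strain carries kanamycin resistance gene driven by streptokinase promoter and grows in 40 µg/ml kanamycin; loss of luminescence reflects streptokinase promoter inhibition or plain growth inhibition; 0% = median of DMSO wells and 100% = positive control at its reference dose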
Mdm2 MdmX PPI: disrupts the human Mdm2-MdmX interaction; inhibition, % at 8 µM; 330,000 compounds, 3% hits; O15151+Q00987; SaOS-2 split-luciferase Mdm2/MdmX complementation, luminescence; AID 485346;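 active = inhibition of at least 50% at 8 µM in the primary screen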
* marks the source's active call; other numbers are inactive results; ! = a repeat was not active. Only some compounds are listed: those with a hit (about 5.4% of all), similar ones and a draw of the others.

What do the screens show for `N[C@@H](Cc1cc(I)c(Oc2ccc(O)c(I)c2)c(I)c1)C(=O)O`?
aSyn 5UTR inh: -9; CSC inhib: 20; T cruzi inh: -9; SKKanGAS inh: 62*!; Mdm2 MdmX PPI: 16

How did CCC/C(=N/Nc1ccc(Cl)cc1)c1cnnc(-c2ccccc2)n1 do in these assays?
aSyn 5UTR inh: 35; CSC inhib: 0; T cruzi inh: -3; SKKanGAS inh: -8; Mdm2 MdmX PPI: 30

What do the screens show for `Cc1ccc2nc(-c3cccnc3)c(Nc3ccccc3C)n2c1`?
aSyn 5UTR inh: 17; CSC inhib: 7; T cruzi inh: 15; SKKanGAS inh: -2; Mdm2 MdmX PPI: 20

What do the screens show for `COc1cc2c(cc1OC)CN(C(=O)COc1ccc(C)c(C)c1)CC2`?
aSyn 5UTR inh: 28; CSC inhib: 0; T cruzi inh: 56*; SKKanGAS inh: 1; Mdm2 MdmX PPI: 23

How did O=C(CCNC(=O)c1ccccc1)NNC(=O)COc1ccccc1Cl do in these assays?
Mdm2 MdmX PPI: -13

How did O=C1NC(Cc2ccccc2)c2nc3ccccc3c(=O)n2-c2cc(Cl)ccc21 (configuration not stated) do in these assays?
CSC inhib: -13; Mdm2 MdmX PPI: -15

How did CCOC(=O)c1c(C)[nH]c(C(=O)N/N=C/c2ccc(OC)c(OC)c2)c1C do in these assays?
aSyn 5UTR inh: -9; CSC inhib: 44; T cruzi inh: 8; SKKanGAS inh: -2; Mdm2 MdmX PPI: 48

Results for CCN(CC(=O)Nc1sc2c(c1C#N)CCC(C)C2)Cc1nc2ccccc2c(=O)[nH]1 (configuration not stated) ?
aSyn 5UTR inh: 22; CSC inhib: -3; T cruzi inh: 9; SKKanGAS inh: 12; Mdm2 MdmX PPI: -10

What do the screens show for `Clc1ccc(-c2n[nH]c3c2CCC3)cc1Cl`?
aSyn 5UTR inh: -26; CSC inhib: -14; T cruzi inh: -1; SKKanGAS inh: 88*; Mdm2 MdmX PPI: -17

Results for CCC(=O)NC(c1ccc(OC)c(OC)c1)c1cc(Cl)c2cccnc2c1O (configuration not stated) ?
aSyn 5UTR inh: 111*; T cruzi inh: 62*; SKKanGAS inh: 56*

What do the screens show for `O=C1c2cccc3c(Nc4ccccc4Cl)c([N+](=O)[O-])cc(c23)C(=O)N1CCO`?
aSyn 5UTR inh: -13; CSC inhib: 0; T cruzi inh: 59*; SKKanGAS inh: 25; Mdm2 MdmX PPI: 22

How did O/N=C/c1ccc2cccc(OCc3ccccc3)c2n1 do in these assays?
aSyn 5UTR inh: 20; CSC inhib: 1; T cruzi inh: -7; SKKanGAS inh: -3; Mdm2 MdmX PPI: 16

How did O=C(Nc1nccs1)c1ccc(COc2ccccc2Br)o1 do in these assays?
aSyn 5UTR inh: -14; CSC inhib: 196*; T cruzi inh: -5; SKKanGAS inh: 0; Mdm2 MdmX PPI: -10

How did O=C(Nc1ccccc1Sc1ccccc1)c1ccccc1F do in these assays?
aSyn 5UTR inh: -10; CSC inhib: -6; T cruzi inh: 1; SKKanGAS inh: 61*; Mdm2 MdmX PPI: -64

How did Cc1ccc(S(=O)(=O)N/N=C2/CC(c3ccccc3)Oc3ccccc32)cc1[N+](=O)[O-] (configuration not stated) do in these assays?
aSyn 5UTR inh: -106; CSC inhib: 13; T cruzi inh: 1; SKKanGAS inh: 25; Mdm2 MdmX PPI: -18

Results for Cc1ccc(C(=O)Nc2ccc3ccccc3c2)cc1 ?
aSyn 5UTR inh: 66*; CSC inhib: 21; T cruzi inh: -14; SKKanGAS inh: -5; Mdm2 MdmX PPI: -53

Results for CNCCCOc1ccc(C(C)(C)c2ccccc2)cc1 ?
aSyn 5UTR inh: -22; T cruzi inh: 28; SKKanGAS inh: 7

How did CCOc1ccc(CN2CCC(Cc3ccccc3)CC2)cc1 do in these assays?
aSyn 5UTR inh: 0; CSC inhib: 34; T cruzi inh: 25; SKKanGAS inh: -2; Mdm2 MdmX PPI: 19

What do the screens show for `COc1ccc2c(c1)[nH]c1c(=O)n(CCc3cnc[nH]3)cnc12`?
aSyn 5UTR inh: -4; CSC inhib: 13; T cruzi inh: 6; SKKanGAS inh: 100*; Mdm2 MdmX PPI: -20

What do the screens show for `CCCCn1c(SCC(N)=O)nc2sc3c(c2c1=O)CCC3`?
aSyn 5UTR inh: -2; CSC inhib: 99*; T cruzi inh: -10; SKKanGAS inh: 6; Mdm2 MdmX PPI: -1

What do the screens show for `Cc1occc1C(=O)Nc1ccc([N+](=O)[O-])cc1Br`?
aSyn 5UTR inh: -13; T cruzi inh: 10; SKKanGAS inh: 0; Mdm2 MdmX PPI: 2

What do the screens show for `Cc1cc(C)c(NC(=O)COC(=O)c2cccc3c2C(=O)c2ccccc2C3=O)c(C)c1`?
aSyn 5UTR inh: 41; CSC inhib: 29; T cruzi inh: -9; SKKanGAS inh: 40; Mdm2 MdmX PPI: 47

Results for Cc1cc(C)nc(SC2=CS(=O)(=O)c3ccccc32)n1 ?
aSyn 5UTR inh: -120; CSC inhib: 44; T cruzi inh: 21; SKKanGAS inh: 0; Mdm2 MdmX PPI: 46

Results for CCOC(=O)N1CCN(c2ccc(C(=O)c3cccc(F)c3)cc2)CC1 ?
aSyn 5UTR inh: 7; CSC inhib: 76*; T cruzi inh: -1; SKKanGAS inh: -17; Mdm2 MdmX PPI: -29

Results for c1ccc(-c2cc3c(N4CCCC4)ncnc3s2)cc1 ?
aSyn 5UTR inh: 37; CSC inhib: 15; T cruzi inh: 1; SKKanGAS inh: 10; Mdm2 MdmX PPI: 41

How did O=C(COC(=O)c1cccc2c1C(=O)c1ccccc1C2=O)NC1CCCCC1 do in these assays?
aSyn 5UTR inh: 20; CSC inhib: 17; T cruzi inh: 13; SKKanGAS inh: 29; Mdm2 MdmX PPI: 44

What do the screens show for `Cc1ccnc(SCC(=O)Nc2oc(-c3ccccc3)c(-c3ccccc3)c2C#N)n1`?
aSyn 5UTR inh: -3; CSC inhib: 5; T cruzi inh: 14; SKKanGAS inh: 1; Mdm2 MdmX PPI: 3

How did COc1ccc(CCNc2nc(-c3ccccn3)cs2)cc1OC do in these assays?
aSyn 5UTR inh: 5; CSC inhib: -6; T cruzi inh: 19; SKKanGAS inh: 75*; Mdm2 MdmX PPI: 34

How did COc1cc(C(C(=O)NC2CCCCC2)N(Cc2ccco2)C(=O)c2cnccn2)cc(OC)c1OC (configuration not stated) do in these assays?
aSyn 5UTR inh: -11; CSC inhib: -3; T cruzi inh: 0; SKKanGAS inh: 5; Mdm2 MdmX PPI: -22

Results for Cc1ccc(-n2nnnc2SCC(=O)NC(=O)Nc2ccc3c(c2)OCCO3)cc1 ?
aSyn 5UTR inh: -160; T cruzi inh: 10; SKKanGAS inh: 50*; Mdm2 MdmX PPI: -54

How did C/C(=N\Nc1nc(-c2ccccc2O)nc2ccccc12)c1ccccc1 do in these assays?
aSyn 5UTR inh: -91; CSC inhib: -12; T cruzi inh: 35; SKKanGAS inh: 7; Mdm2 MdmX PPI: 18

Results for COc1cc(CN2CCNC(=O)C2CC(=O)N(C)CCCN2CCOCC2)cc(OC)c1 (configuration not stated) ?
aSyn 5UTR inh: 3; CSC inhib: -6; T cruzi inh: -1; SKKanGAS inh: -3; Mdm2 MdmX PPI: 2

Results for CCCCn1c(-c2ccco2)nc2oc3ccccc3c(=O)c2c1=O ?
aSyn 5UTR inh: -21; CSC inhib: -12; T cruzi inh: 26; SKKanGAS inh: 50*; Mdm2 MdmX PPI: 14

Results for O=C(Cc1ccccc1)Nc1ccc(N2CCN(Cc3ccccc3F)CC2)cc1 ?
aSyn 5UTR inh: -14; CSC inhib: -2; T cruzi inh: -22; SKKanGAS inh: 7; Mdm2 MdmX PPI: 27

Screens as filed in PubChem BioAssay.
